# Active and inactive are the calls of the source. No cut-off for these calls is given here.
# Key:
# HT-29 [1] = test: Immunomodulatory activity in human HT-29 cells co-cultured with interferon gamma-stimulated THP-1 cells assessed as cell viability at 100 uM incubated for 48 hrs by flow cytometry analysis relative to control; assay type: functional; conditions: read-out: Activity
# In short: (§1)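 HT-29 cells at 10^5/well seeded and grown 24 h. Medium then replaced with medium containing IFN-γ (10 ng/ml), 5 × 10^5 THP-1 cells/well and compound at 100 µM; DMSO used as control. After 48 h, THP-1 cells collected from supernatant and cancer cells by trypsinisation. Both fixed in 4% paraformaldehyde and counted by flow cytometry relative to control.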
# HT-29 [2] = test: Immunomodulatory activity in human HT-29 cells co-cultured with interferon gamma-stimulated THP-1 cells assessed as relative PD-L1 protein expression in membrane at 100 uM incubated for 48 hrs by flow cytometry analysis relative to control; assay type: functional
# HT-29 [3] = test: Antiproliferative activity against human HT-29 cells assessed as relative c-Myc protein expression at 100 uM incubated for 48 hrs by flow cytometry analysis relative to control; assay type: functional
# HT-29 [4] = test: Antiproliferative activity against human HT-29 cells assessed as relative VEGFR-2 protein expression in membrane at 100 uM incubated for 48 hrs by flow cytometry analysis relative to control; assay type: functional
# HT-29 [5] = test: Antiproliferative activity against human HT-29 cells assessed as relative PD-L1 protein expression in whole cell at 100 uM incubated for 48 hrs by flow cytometry analysis relative to control; assay type: functional
# [6] = Toxicity against interferon gamma-stimulated human THP-1 monocyte cells co-cultured with human HT-29 cells assessed as reduction in cell viability at 100 uM incubated for 48 hrs by flow cytometry analysis; assay type: cell-based; conditions: thp-1, 48 h; in short: as §1
# HT-29 [7] = test: Antiproliferative activity against human HT-29 cells assessed as relative VEGFR-2 protein expression in whole cell at 100 uM incubated for 48 hrs by flow cytometry analysis relative to control; assay type: functional
# HT-29 [8] = test: Immunomodulatory activity in human HT-29 cells co-cultured with interferon gamma-stimulated THP-1 cells assessed as relative CD-47 protein expression in membrane at 100 uM incubated for 48 hrs by flow cytometry analysis relative to control; assay type: functional
# HT-29 [9] = test: Antiproliferative activity against human HT-29 cells assessed as relative PD-L1 protein expression in membrane at 100 uM incubated for 48 hrs by flow cytometry analysis relative to control; assay type: functional
# HT-29 [10] = test: Immunomodulatory activity in human HT-29 cells co-cultured with interferon gamma-stimulated THP-1 cells assessed as inhibition of cell growth at 100 uM incubated for 48 hrs by flow cytometry analysis relative to control; assay type: functional; in short: as §1
# HT-29 [11] = test: Immunomodulatory activity in human HT-29 cells co-cultured with interferon gamma-stimulated THP-1 cells assessed as induction of morphological changes by measuring cell shrinkage at 100 uM incubated for 48 hrs; assay type: functional, cell-based
# In short: (§2)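 HT-29 cells co-cultured with IFN-γ-stimulated THP-1 cells and treated 48 h with compounds at 100 µM, with DMSO as control. Cell shrinkage and rounded morphology assessed by microscopy images.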
# HT-29 [12] = test: Immunomodulatory activity in human HT-29 cells co-cultured with interferon gamma-stimulated THP-1 cells assessed as reduction in number of cells at 100 uM incubated for 48 hrs; assay type: functional, cell-based; in short: as §1
# HT-29 [13] = test: Immunomodulatory activity in human HT-29 cells co-cultured with interferon gamma-stimulated THP-1 cells assessed as induction of morphological changes by measuring rounded cell morphology at 100 uM incubated for 48 hrs; assay type: functional, cell-based; in short: as §2
Structure (SMILES),viability at 100 µM (HT-29 [1]) [%],Activity (HT-29 [2]) [%],Activity (HT-29 [3]) [%],Activity (HT-29 [4]) [%],Activity (HT-29 [5]) [%],Activity [6],Activity (HT-29 [7]) [%],Activity (HT-29 [8]) [%],Activity (HT-29 [9]) [%],inhibition at 100 µM (HT-29 [10]) [%],Activity (HT-29 [11]),Activity (HT-29 [12]),Activity (HT-29 [13])
O=[N+]([O-])c1cccc(-c2nnn(Cc3ccccc3Br)n2)c1,43,94,90,>100,97,Non-Toxic,75,85,>100,–,–,–,–
Cc1ccc(Cn2nnc(-c3cccc([N+](=O)[O-])c3)n2)cc1,22,168,78,>100,92,Non-Toxic,65,88,63,> 70,–,–,–
COc1cccc(Cn2nnc(-c3cccc([N+](=O)[O-])c3)n2)c1,40,88,75,>100,>100,Non-Toxic,42,77,83,–,Active,Active,Active
COc1cccc(Cn2nnc(-c3cccc(N)c3)n2)c1,66,84,86,76,>100,Non-Toxic,>100,78,>100,–,Active,Active,Active
Cc1ccc(Cn2cc(-c3cccc(N)c3)nn2)cc1,73,144,–,–,–,Non-Toxic,–,101,–,–,–,–,–
COc1cccc(Cn2cc(-c3cccc(N)c3)nn2)c1,33,113,–,–,–,Non-Toxic,–,89,–,–,–,–,–
Nc1cccc(-c2cn(Cc3ccccc3)nn2)c1,78,109,–,–,–,Non-Toxic,–,103,–,–,–,–,–
O=[N+]([O-])c1cccc(-c2nnn(Cc3ccccc3)n2)c1,32,150,82,>100,>100,Non-Toxic,>100,71,66,–,–,–,–
O=[N+]([O-])c1cccc(-c2nnn(Cc3cccc(Cl)c3)n2)c1,90,136,>100,97,90,Non-Toxic,>100,95,>100,–,–,–,–
Cc1ccccc1Cn1nnc(-c2cccc(N)c2)n1,25,103,–,–,–,Non-Toxic,–,75,–,> 70,–,–,–
COc1ccccc1Cn1nnc(-c2cccc([N+](=O)[O-])c2)n1,65,93,86,>100,92,Non-Toxic,55,85,89,–,Active,Active,Active
Nc1cccc(-c2cn(Cc3cccc(Br)c3)nn2)c1,9,137,–,–,–,Non-Toxic,–,95,–,> 90,–,–,–
COc1ccccc1Cn1nnc(-c2cccc(N)c2)n1,54,92,97,99,>100,Non-Toxic,>100,77,97,–,Active,Active,Active
COc1ccc(Cn2cc(-c3cccc(N)c3)nn2)cc1,40,113,–,–,–,Non-Toxic,–,82,–,–,–,–,–
COc1ccc(Cn2nnc(-c3cccc([N+](=O)[O-])c3)n2)cc1,35,102,>100,88,89,Non-Toxic,39,96,84,–,Active,Active,Active
O=[N+]([O-])c1cccc(-c2nnn(Cc3cccc(Br)c3)n2)c1,31,106,76,100,88,Non-Toxic,60,93,>100,> 70,–,–,–
Cc1ccccc1Cn1cc(-c2cccc(N)c2)nn1,74,120,–,–,–,Non-Toxic,–,87,–,–,–,–,–
Cc1cccc(Cn2nnc(-c3cccc([N+](=O)[O-])c3)n2)c1,42,166,89,>100,97,Non-Toxic,84,73,65,–,–,–,–
Nc1cccc(-c2nnn(Cc3ccccc3)n2)c1,64,104,–,–,–,Non-Toxic,–,104,–,–,–,–,–
Cc1ccccc1Cn1nnc(-c2cccc([N+](=O)[O-])c2)n1,56,165,91,>100,94,Non-Toxic,72,75,64,–,–,–,–
Nc1cccc(-c2cn(Cc3ccccc3Br)nn2)c1,35,110,–,–,–,Non-Toxic,–,75,–,–,–,–,–
COc1ccccc1Cn1cc(-c2cccc(N)c2)nn1,62,114,–,–,–,Non-Toxic,–,62,–,–,–,–,–
Cc1cccc(Cn2cc(-c3cccc(N)c3)nn2)c1,44,114,–,–,–,Non-Toxic,–,86,–,–,–,–,–

# Source: ChEMBL document CHEMBL5390247, “Aryl azoles based scaffolds for disrupting tumor microenvironment” (Bioorg Med Chem, 2023)
